Measurements as given in ChEMBL document CHEMBL5030505, “Assessment of NR4A Ligands That Directly Bind and Modulate the Orphan Nuclear Receptor Nurr1” (J Med Chem, 2020).
The source made the active and inactive calls. No cut-off for these calls is given here.

How the values were obtained:
Type in all cases: cell-based
SK-N-BE(2) [1] = experiment: Cytotoxicity against human SKNBE2 cells assessed as reduction in cell viability at 5 to 100 uM incubated for 18 hrs by Cell titer-glo assay; settings: dose 5-100 µM
Procedure, shortened: (§1)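 Cells seeded at 1.5 million per 10-cm dish. Next day they were replated at 10,000 cells/well and rested 4 h. Ligand or vehicle (water, ethanol or DMSO, by ligand) was added in dose-response format in quadruplicate. After 18 h, viability was read by CellTiter-Glo luminescence. Data are mean ± s.e.m., generally representative of 2 independent experiments. One-way ANOVA versus vehicle.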

PC-12 [2] = experiment: Cytotoxicity against rat PC-12 cells assessed as reduction in cell viability at 5 to 100 uM incubated for 18 hrs by Cell titer-glo assay; settings: pc-12, 18 h, dose 5-100 µM; procedure, shortened: as §1
PC-12 [3] = experiment: Modulation of Gal4-fused VP16 expressed in PC12 cells co-transfected with UAS repoter gene assessed as decrease in luciferase activity at 5 to 100 uM incubated for 18 hrs by luciferase reporter gene assay; settings: Human alphaherpesvirus 2, filed as modulator, dose 5-100 µM
Procedure, shortened: (§2)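 Cells in 10-cm dishes were transfected with Gal4-VP16 expression plasmid (2 μg) plus 5xUAS-luciferase reporter (2 μg) for 18 h. They were replated at 10,000 cells/well for 4 h, then given ligand or vehicle (water, ethanol or DMSO) in quadruplicate for 18 h. Luciferase was read with Britelite Plus. Fold change is versus vehicle-treated cells, with one-way ANOVA versus vehicle.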

SKNBE2 [4] = experiment: Modulation of Gal4-fused VP16 expressed in SKNBE2 cells co-transfected with UAS repoter gene assessed as decrease in luciferase activity at 5 to 100 uM incubated for 18 hrs by luciferase reporter gene assay; settings: Human alphaherpesvirus 2, filed as modulator, dose 5-100 µM; procedure, shortened: as §2
[5] = biological target: Nuclear receptor subfamily 4 group A member 2 (Homo sapiens) (UniProt P43354); experiment: Modulation of full length human Nurr1 expressed in SKNBE(2) cells co-transfected with luciferase reporter plasmid harboring NurRE response element assessed as increase in luciferase activity at 1.56 to 6.25 uM incubated for 18 by luciferase reporter gene assay; settings: SKNBE2, filed as modulator, dose 1.56-6.25 µM, time 18.0 hrs
Procedure, shortened: (§3)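 Cells transfected (Lipofectamine 2000, 18 h) with full-length Nurr1 expression plasmid (2 μg) and 3xNBRE- or 3xNurRE-luciferase reporter (6 μg), no internal control normalisation; replated 10,000 cells/well, 4 h; ligand or vehicle in quadruplicate for 18 h; Britelite Plus luminescence as fold change over vehicle. Mean ± s.e.m. (n=4); one-way ANOVA versus vehicle.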

SK-N-BE(2) [6] = experiment: Cytotoxicity against human SKNBE(2) cells assessed as reduction in cell viability at 1.56 to 6.25 microM incubated for 18 hrs by Cell titer-glo assay; settings: dose 1.56-6.25 µM
Procedure, shortened: (§4)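 Cells seeded 1.5 million per 10-cm dish; next day replated at 10,000 cells/well in 384-well format, 4 h, then ligand or vehicle (water, ethanol or DMSO by ligand) added in quadruplicate for 18 h; viability read by CellTiter-Glo luminescence. Mean ± s.e.m. (n=4), generally 2 independent experiments; one-way ANOVA versus vehicle.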

[7] = biological target: Nuclear receptor subfamily 4 group A member 2 (Homo sapiens) (UniProt P43354); experiment: Modulation of full length human Nurr1 expressed in PC12 cells co-transfected with luciferase reporter plasmid harboring NurRE response element assessed as decrease in luciferase activity at 1.56 to 6.25 uM incubated for 18 by luciferase reporter gene assay; settings: PC-12, filed as modulator, dose 1.56-6.25 µM, time 18.0 hrs; procedure, shortened: as §3
HEK-293T = experiment: Cytotoxicity against human HEK293T cells assessed as reduction in cell viability at 1.56 to 6.25 microM incubated for 18 hrs by Cell titer-glo assay; settings: dose 1.56-6.25 µM; procedure, shortened: as §4
[8] = biological target: Nuclear receptor subfamily 4 group A member 2 (Homo sapiens) (UniProt P43354); experiment: Modulation of full length human Nurr1 expressed in HEK293T cells co-transfected with luciferase reporter plasmid harboring NBRE response element assessed as increase in luciferase activity at 1.56 to 6.25 uM incubated for 18 by luciferase reporter gene assay; settings: filed as modulator, dose 1.56-6.25 µM, time 18.0 hrs; procedure, shortened: as §3
HEK293T = experiment: Modulation of Gal4-fused VP16 expressed in HEK293T cells co-transfected with UAS repoter gene assessed as decrease in luciferase activity at 1.56 to 6.25 uM incubated for 18 hrs by luciferase reporter gene assay; settings: Human alphaherpesvirus 2, filed as modulator, dose 1.56-6.25 µM
Procedure, shortened: (§5)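 Constitutive control: cells transfected (Lipofectamine 2000) with Gal4-VP16 expression plasmid (2 μg) plus 5xUAS-luciferase reporter (2 μg), 18 h; replated 10,000 cells/well, 4 h; ligand or vehicle in quadruplicate for 18 h; luciferase read by Britelite Plus; signal as fold change over vehicle-treated cells. Mean ± s.e.m. (n=4); one-way ANOVA versus vehicle.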

[9] = biological target: Nuclear receptor subfamily 4 group A member 2 (Homo sapiens) (UniProt P43354); experiment: Modulation of full length human Nurr1 expressed in HEK293T cells co-transfected with luciferase reporter plasmid harboring NBRE response element assessed as decrease in luciferase activity at 1.56 to 6.25 uM incubated for 18 by luciferase reporter gene assay; settings: filed as modulator, dose 1.56-6.25 µM, time 18.0 hrs; procedure, shortened: as §3
[10] = biological target: Nuclear receptor subfamily 4 group A member 2 (Homo sapiens) (UniProt P43354); experiment: Modulation of full length human Nurr1 expressed in HEK293T cells co-transfected with RXRalpha and luciferase reporter plasmid harboring NBRE response element assessed as decrease in luciferase activity at 1.56 to 6.25 uM incubated for 18 by luciferase reporter gene assay; settings: filed as modulator, dose 1.56-6.25 µM, time 18.0 hrs
[11] = biological target: Nuclear receptor subfamily 4 group A member 2 (Homo sapiens) (UniProt P43354); experiment: Modulation of full length human Nurr1 expressed in SKNBE(2) cells co-transfected with RXRalpha and luciferase reporter plasmid harboring NBRE response element assessed as decrease in luciferase activity at 1.56 to 6.25 uM incubated for 18 by luciferase reporter gene assay; settings: SKNBE2, filed as modulator, dose 1.56-6.25 µM, time 18.0 hrs
PC-12 [12] = experiment: Modulation of Gal4-fused VP16 expressed in PC12 cells co-transfected with UAS repoter gene assessed as decrease in luciferase activity at 1.56 to 6.25 uM incubated for 18 hrs by luciferase reporter gene assay; settings: Human alphaherpesvirus 2, filed as modulator, dose 1.56-6.25 µM; procedure, shortened: as §5
SKNBE2 [13] = experiment: Modulation of Gal4-fused VP16 expressed in SKNBE(2) cells co-transfected with UAS repoter gene assessed as decrease in luciferase activity at 1.56 to 6.25 uM incubated for 18 hrs by luciferase reporter gene assay; settings: Human alphaherpesvirus 2, filed as modulator, dose 1.56-6.25 µM; procedure, shortened: as §5
[14] = biological target: Nuclear receptor subfamily 4 group A member 2 (Homo sapiens) (UniProt P43354); experiment: Modulation of full length human Nurr1 expressed in SKNBE(2) cells co-transfected with RXRalpha and luciferase reporter plasmid harboring NurRE response element assessed as increase in luciferase activity at 1.56 to 6.25 uM incubated for 18 by luciferase reporter gene assay; settings: SKNBE2, filed as modulator, dose 1.56-6.25 µM, time 18.0 hrs
PC-12 [15] = experiment: Cytotoxicity against rat PC12 cells assessed as reduction in cell viability at 1.56 to 6.25 microM incubated for 18 hrs by Cell titer-glo assay; settings: pc-12, 18 h, dose 1.56-6.25 µM; procedure, shortened: as §4
[16] = biological target: Nuclear receptor subfamily 4 group A member 2 (Homo sapiens) (UniProt P43354); experiment: Modulation of full length human Nurr1 expressed in PC12 cells co-transfected with luciferase reporter plasmid harboring NurRE response element assessed as increase in luciferase activity at 1.56 to 6.25 uM incubated for 18 by luciferase reporter gene assay; settings: PC-12, filed as modulator, dose 1.56-6.25 µM, time 18.0 hrs; procedure, shortened: as §3
[17] = biological target: Nuclear receptor subfamily 4 group A member 2 (Homo sapiens) (UniProt P43354); experiment: Modulation of full length human Nurr1 expressed in PC12 cells co-transfected with RXRalpha and luciferase reporter plasmid harboring NBRE response element assessed as increase in luciferase activity at 1.56 to 6.25 uM incubated for 18 by luciferase reporter gene assay; settings: PC-12, filed as modulator, dose 1.56-6.25 µM, time 18.0 hrs
[18] = biological target: Nuclear receptor subfamily 4 group A member 2 (Homo sapiens) (UniProt P43354); experiment: Modulation of full length human Nurr1 expressed in PC12 cells co-transfected with luciferase reporter plasmid harboring NBRE response element assessed as increase in luciferase activity at 1.56 to 6.25 uM incubated for 18 by luciferase reporter gene assay; settings: PC-12, filed as modulator, dose 1.56-6.25 µM, time 18.0 hrs; procedure, shortened: as §3

Sequence of Nuclear receptor subfamily 4 group A member 2 (Homo sapiens) (P43354 whole entry, the tested form may be a part): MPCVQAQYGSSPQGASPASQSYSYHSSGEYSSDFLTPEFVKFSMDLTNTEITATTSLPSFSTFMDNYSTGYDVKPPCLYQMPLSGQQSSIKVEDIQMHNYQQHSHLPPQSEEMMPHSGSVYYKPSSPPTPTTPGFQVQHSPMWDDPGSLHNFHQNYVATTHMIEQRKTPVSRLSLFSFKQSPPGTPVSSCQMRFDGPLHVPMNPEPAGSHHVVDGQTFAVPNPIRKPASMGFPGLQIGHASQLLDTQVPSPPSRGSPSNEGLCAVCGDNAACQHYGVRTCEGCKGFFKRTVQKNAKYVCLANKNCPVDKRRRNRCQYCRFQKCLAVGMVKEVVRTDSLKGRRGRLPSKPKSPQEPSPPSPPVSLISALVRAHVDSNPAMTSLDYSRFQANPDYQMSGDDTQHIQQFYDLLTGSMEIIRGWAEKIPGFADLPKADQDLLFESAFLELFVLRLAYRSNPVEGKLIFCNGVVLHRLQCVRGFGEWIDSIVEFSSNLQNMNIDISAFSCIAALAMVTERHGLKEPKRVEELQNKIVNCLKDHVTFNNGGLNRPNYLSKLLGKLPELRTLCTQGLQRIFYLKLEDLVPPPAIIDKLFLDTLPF

Row | SMILES | Activity (SK-N-BE(2) [1]) | Activity (PC-12 [2]) | Activity (PC-12 [3]) | Activity (SKNBE2 [4]) | Activity [5] | Activity (SK-N-BE(2) [6]) | Activity [7] | Activity (HEK-293T) | Activity [8] | Activity (HEK293T) | Activity [9] | Activity [10] | Activity [11] | Activity (PC-12 [12]) | Activity (SKNBE2 [13]) | Activity [14] | Activity (PC-12 [15]) | Activity [16] | Activity [17] | Activity [18]
1 | CCCCCCCC(=O)c1c(O)cc(O)cc1CC(=O)OCC [CYTOSPORONE B] | Toxic | Toxic | Active | Active |  |  |  |  |  |  |  |  |  |  |  |  |  |  |  | 
2 | CC1=C(O)C(=O)C=C2C1=CC=C1[C@@]2(C)CC[C@@]2(C)[C@@H]3C[C@](C)(C(=O)O)CC[C@]3(C)CC[C@]12C [CELASTROL] |  |  |  |  | Active | Toxic | Active | Toxic | Active | Active | Active | Active | Active | Active | Active | Active | Toxic | Active | Active | Active
